TLR9-MyD88 inh: inhibitors of human TLR9-MyD88 binding. CHO BLA complementation TLR9-MyD88, CCF4 FRET ratio. inhibition, % at 4.98 µM. 340,000 compounds, 0.21% hits;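 active means inhibition above the mean over all tested compounds plus 3 SD, cut at about 21% in these data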;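 further: 0% = DMSO only wells and 100% = clavulanate BLA inhibitor control wells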
Hsp70 act: switches on Hsp70 transcription. HeLa Hsp70 promoter luciferase reporter, luminescence; scaled: vehicle 0, proteasome-inhibitor control 100%. activation, % at 10 µM. 200,000 compounds, 0.04% hits;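 active means activation above the mean across all tested compounds plus 3 SD, cutoff set per campaign, cut at about 5.5% in these data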;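 further: 100% = MG132 at 30 µM as the positive control and 0% = DMSO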
b-catenin transl: alters nuclear translocation of beta-catenin in HeLa cells | 190,000 compounds, 0.3% hits | nuclear translocation activity, % at 5 µM | immunofluorescence imaging;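 active means nuclear translocation activity above 50% at 5 µM, with a well cell count of 50 or more; inconclusive means wells under 50 cells across six images, flagged as toxic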;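 further: per-cell ratio of nuclear to cytoplasmic median beta-catenin stain intensity; plate controls were DMSO negative control for no effect and GSK-3 inhibitor IX positive control for full effect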
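Read-out: Nuclear/cytoplasmic beta-catenin signal ratio, % activation | Assay system: Human HeLa cell line | Times: 24 h compound exposure at 37°C, 5% CO2 | Signal: Fluorescence imaging of beta-catenin antibody stain plus DAPI | Dosing: 5 µM primary, 0.02–20 µM confirmation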
NOD2-RIPK2 inh: NOD2-RIPK2 protein interaction inhibition; 360,000 compounds, 0.38% hits; O43353; inhibition, % at 4.98 µM; CHO BLA complementation NOD2-RIPK2, CCF4 ratio; AID 624267; in the data active means inhibition above about 21%;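 further: 0% = vehicle only and 100% = reference blocker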
MT stabilizer: microtubule stabilizers in HeLa cells | 200,000 compounds, 0.83% hits | HeLa tubulin immunostaining HCS, 24 h; share of cells brighter than vehicle mean+2SD | % tubulin-high responders, % at 10 µM;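 active means plate Z-score above 3 for both tubulin-high and condensed-nucleus cell shares, with cell loss under 80%, at 10 µM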;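 further: anti alpha tubulin signal scored within the nucleus-defined area of each cell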
TLR4 MyD88 comp: TLR4-MyD88 interaction inhibition in cells | HeLa CL3-4 TLR4/MyD88 BLA complementation, FRET ratio | O00206+Q99836 | 200,000 compounds, 0.18% hits | inhibition, % at 8.4 µM; in the data active means inhibition above about 25%;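 further: 0% = vehicle and 100% = reference inhibitor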
An asterisk follows results filed as active; ? = inconclusive; · = no result given. This is a sample that favours compounds with a hit; in the whole collection about 1% have one here.

SMILES	TLR9-MyD88 inh	Hsp70 act	b-catenin transl	NOD2-RIPK2 inh	MT stabilizer	TLR4 MyD88 comp
COc1ccc(C2NCc3ccc4c(c3-n3cccc32)OCO4)cc1O (stereo unspecified)	·	0.1	·	·	28.6*	18.1
O=C(c1ccc2c(c1)ncn2C1CCCCC1)N1CCC2(CC1)OCCO2	·	-0.2	3.3	·	26.7*	-20.3
NC(=O)c1cn(C2OC(CO)C(O)C2O)c2ncnc(N)c12 (stereo unspecified)	1.7	-0.6	?	-6.4	20.1*	5.7
CN(C)c1ccc(C(=O)c2ccc(N(C)C)cc2)cc1	10.6	0.0	·	11.0	45.8*	16.4
CC1(C)N2CC3([N+](=O)[O-])CN1CC([N+](=O)[O-])(C2)C3	12.9	·	0.2	-9.7	·	·
BrCC(Br)(Br)Br	-8.6	·	·	2.7	·	·
CN(C)c1ccccc1	-4.1	·	·	-5.1	·	·
Cc1ccc(C2=NCC(=O)Nc3ccc(Br)cc32)cc1	-5.0	·	·	-0.9	·	·
N#Cc1cn(C2OC(CO)C(O)C2O)c2ncnc(N)c12 (stereo unspecified)	-5.8	·	·	-1.4	·	·
CN(Cc1cccc(-c2ccncc2)c1)C(=O)Oc1ccccc1Cc1ccccc1	·	·	·	0.6	·	·
CCOC(=O)C1CCN(/C=C2/C(=O)NC(=O)N(Cc3ccco3)C2=O)CC1	5.0	-0.3	1.9	-2.0	40.7*	4.1
C#CCNc1ccncc1S(=O)(=O)NC(=O)NC(C)C	4.1	-0.2	0.9	10.5	3.7	-11.9
CCOc1ccccc1CN1CCCC(C(=O)c2cc(F)ccc2F)C1 (stereo unspecified)	-3.8	·	·	-10.6	·	·
Cc1cccc(-c2nc3ccc(C(=O)N4CCC5(CC4)OCCO5)cc3nc2-c2cccc(C)c2)c1	-5.0	·	·	-2.6	·	·
CCN(CC)c1ccc(CNCCc2ccccc2F)cc1	2.0	0.4	36.4	3.4	21.0*	3.5
C#CCOc1cc(C2C3=C(COC3=O)Nc3cc4c(cc32)OCO4)ccc1OC (stereo unspecified)	18.9	0.5	79.9*	2.4	12.5*	-10.5
Clc1ccc(C(c2ccc(Cl)cc2)n2cc[n+](CC(OCc3ccc(Cl)cc3Cl)c3ccc(Cl)cc3Cl)c2)cc1 (stereo unspecified)	28.4*	·	·	20.7	·	·
O=C(c1ccco1)c1cn(Cc2ccc(Cl)cc2)c2ccccc12	-0.2	-0.1	·	-1.4	5.6*	11.2
NC(N)=N/N=C/c1ccc(N2CCOCC2)cc1	0.4	0.0	1.6	-7.8	10.1*	-6.0
COc1ccccc1OCCCn1cc(C(=O)c2ccco2)c2ccccc21	1.9	-0.2	1.5	2.7	2.0	0.9
Cc1ccc(CNCCc2ccccc2F)cc1	-6.0	-0.5	-0.4	-19.7	1.9	-7.7
COc1ccc(/C=N\N=C(N)N)cc1	1.0	0.0	1.8	-0.2	4.0	1.2
O=C1NC(=O)C(CCc2ccncc2)(Cc2cccc(Cl)c2Cl)C(=O)N1c1ccc(Br)cc1 (stereo unspecified)	-5.8	-0.4	95.2*	2.7	18.9*	0.5
O=C(Cn1cc(C(=O)c2ccccc2)c2ccccc21)NCc1ccco1	-3.0	-0.2	-3.6	12.7	31.1*	4.8

Assay outcomes (PubChem BioAssay)
